Among the data in ChEMBL document CHEMBL1806492, “Generation of 'Unnatural Natural Product' library and identification of a small molecule inhibitor of XIAP” (Bioorg Med Chem, 2011) are inhibition, Ki and Activity values, retold here.

The target in experiment [1] is E3 ubiquitin-protein ligase XIAP (Homo sapiens) (UniProt P98170). The experiment in a line: Inhibition of human recombinant GST tagged XIAP expressed in Escherichia coli assessed as restoration of XIAP-mediated suppression of caspase-3 activity after 1 hrs using fluorogenic tetrapeptide Ac-DEVD-AFC substrate by caspase de-repression assay.
Chain of E3 ubiquitin-protein ligase XIAP (Homo sapiens) (P98170 whole entry, the tested form may be a part): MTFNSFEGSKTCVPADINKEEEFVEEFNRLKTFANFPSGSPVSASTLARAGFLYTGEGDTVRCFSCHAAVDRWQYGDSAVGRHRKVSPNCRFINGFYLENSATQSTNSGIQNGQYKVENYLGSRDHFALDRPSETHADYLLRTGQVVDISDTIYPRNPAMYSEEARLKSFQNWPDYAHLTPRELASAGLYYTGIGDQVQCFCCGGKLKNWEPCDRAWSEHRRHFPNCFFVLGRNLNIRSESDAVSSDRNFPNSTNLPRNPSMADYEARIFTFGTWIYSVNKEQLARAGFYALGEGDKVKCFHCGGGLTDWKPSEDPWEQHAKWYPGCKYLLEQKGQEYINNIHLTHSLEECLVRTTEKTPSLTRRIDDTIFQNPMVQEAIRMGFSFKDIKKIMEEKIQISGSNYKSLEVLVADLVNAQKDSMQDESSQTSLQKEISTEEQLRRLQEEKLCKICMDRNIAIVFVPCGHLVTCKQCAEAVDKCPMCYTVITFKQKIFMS
Another experiment has as its target T1, Caspase-3 (Homo sapiens) (UniProt P42574).
T1 sequence (whole entry): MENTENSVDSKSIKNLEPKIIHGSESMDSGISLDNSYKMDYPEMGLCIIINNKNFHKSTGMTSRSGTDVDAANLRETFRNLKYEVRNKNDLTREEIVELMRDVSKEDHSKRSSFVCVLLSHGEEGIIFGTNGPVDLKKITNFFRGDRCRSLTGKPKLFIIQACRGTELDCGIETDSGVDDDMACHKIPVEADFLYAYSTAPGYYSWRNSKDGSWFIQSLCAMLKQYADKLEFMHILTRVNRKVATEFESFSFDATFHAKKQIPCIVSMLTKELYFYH
Put plainly: Effect on human caspase-3 activity at 10 uM in the absence of XIAP after 1 hrs using fluorogenic tetrapeptide Ac-DEVD-AFC as substrate.

In experiment [2] the target is E3 ubiquitin-protein ligase XIAP (Homo sapiens) (UniProt P98170). Put plainly: Inhibition of human GST-tagged XIAP binding to active human caspase-3 at 3 uM after 1 hrs by GST pull-down assay.
The target in experiment [3] is Protein kinase C alpha type (Homo sapiens, UniProt P17252). Put plainly: Inhibition of [3H]PDBu binding to PKCalpha-C1A domain peptide.
Experiment [4] concerns the target Protein kinase C beta type (Homo sapiens, UniProt P05771). Put plainly: Inhibition of [3H]PDBu binding to PKCbeta-C1A domain peptide.
Experiment [5] concerns the target Protein kinase C gamma type (Homo sapiens, UniProt P05129). Put plainly: Inhibition of [3H]PDBu binding to PKCgamma-C1A domain peptide.
Experiment [6] deals with Protein kinase C delta type (Homo sapiens, UniProt Q05655). The experiment in a line: Inhibition of [3H]PDBu binding to PKCdelta-C1B domain peptide.
Chain of Protein kinase C delta type (Q05655 whole entry, the tested form may be a part): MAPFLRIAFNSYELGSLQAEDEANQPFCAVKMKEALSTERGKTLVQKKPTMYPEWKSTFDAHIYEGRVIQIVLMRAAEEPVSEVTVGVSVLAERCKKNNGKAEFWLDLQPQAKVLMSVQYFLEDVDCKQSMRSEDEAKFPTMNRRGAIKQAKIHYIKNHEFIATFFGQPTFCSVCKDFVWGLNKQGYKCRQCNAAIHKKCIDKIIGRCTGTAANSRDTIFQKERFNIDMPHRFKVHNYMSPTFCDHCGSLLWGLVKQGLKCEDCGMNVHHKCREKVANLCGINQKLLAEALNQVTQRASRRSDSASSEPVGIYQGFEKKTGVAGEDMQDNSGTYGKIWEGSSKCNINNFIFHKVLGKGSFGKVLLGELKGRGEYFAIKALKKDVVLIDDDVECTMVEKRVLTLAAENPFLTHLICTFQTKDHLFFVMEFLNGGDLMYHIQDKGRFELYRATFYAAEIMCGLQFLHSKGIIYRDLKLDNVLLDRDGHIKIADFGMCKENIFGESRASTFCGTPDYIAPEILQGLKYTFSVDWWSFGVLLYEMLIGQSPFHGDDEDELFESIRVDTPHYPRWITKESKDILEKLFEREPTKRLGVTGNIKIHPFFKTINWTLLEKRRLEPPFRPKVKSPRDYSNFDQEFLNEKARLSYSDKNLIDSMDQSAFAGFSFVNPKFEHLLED
Experiment [7] has as its target T2, Protein kinase C epsilon type (Homo sapiens, UniProt Q02156).
T2 sequence (Q02156 whole entry): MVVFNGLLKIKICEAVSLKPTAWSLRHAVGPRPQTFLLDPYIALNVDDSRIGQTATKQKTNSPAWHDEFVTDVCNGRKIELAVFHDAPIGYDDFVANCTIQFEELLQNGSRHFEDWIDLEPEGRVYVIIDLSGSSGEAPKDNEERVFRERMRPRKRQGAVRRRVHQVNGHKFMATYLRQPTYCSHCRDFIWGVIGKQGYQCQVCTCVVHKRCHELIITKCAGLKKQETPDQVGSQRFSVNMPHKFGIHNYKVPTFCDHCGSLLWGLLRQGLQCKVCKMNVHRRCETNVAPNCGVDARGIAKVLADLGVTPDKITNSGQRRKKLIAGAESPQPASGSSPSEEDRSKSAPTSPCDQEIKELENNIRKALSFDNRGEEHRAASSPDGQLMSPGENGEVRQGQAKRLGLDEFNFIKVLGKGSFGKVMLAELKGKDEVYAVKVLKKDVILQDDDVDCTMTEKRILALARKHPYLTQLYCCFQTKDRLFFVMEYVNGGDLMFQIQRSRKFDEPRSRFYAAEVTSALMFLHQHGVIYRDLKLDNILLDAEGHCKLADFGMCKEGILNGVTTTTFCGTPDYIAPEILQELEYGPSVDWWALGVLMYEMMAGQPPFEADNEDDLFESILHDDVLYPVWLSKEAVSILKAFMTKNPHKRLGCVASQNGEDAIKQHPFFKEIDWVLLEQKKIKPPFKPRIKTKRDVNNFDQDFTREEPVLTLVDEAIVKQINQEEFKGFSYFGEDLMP
The experiment in a line: Inhibition of [3H]PDBu binding to PKCepsilon-C1B domain peptide.

In experiment [8] the target is Protein kinase C eta type (Homo sapiens, UniProt P24723). Put plainly: Inhibition of [3H]PDBu binding to PKCeta-C1B domain peptide.
Chain of Protein kinase C eta type (P24723 whole entry, the tested form may be a part): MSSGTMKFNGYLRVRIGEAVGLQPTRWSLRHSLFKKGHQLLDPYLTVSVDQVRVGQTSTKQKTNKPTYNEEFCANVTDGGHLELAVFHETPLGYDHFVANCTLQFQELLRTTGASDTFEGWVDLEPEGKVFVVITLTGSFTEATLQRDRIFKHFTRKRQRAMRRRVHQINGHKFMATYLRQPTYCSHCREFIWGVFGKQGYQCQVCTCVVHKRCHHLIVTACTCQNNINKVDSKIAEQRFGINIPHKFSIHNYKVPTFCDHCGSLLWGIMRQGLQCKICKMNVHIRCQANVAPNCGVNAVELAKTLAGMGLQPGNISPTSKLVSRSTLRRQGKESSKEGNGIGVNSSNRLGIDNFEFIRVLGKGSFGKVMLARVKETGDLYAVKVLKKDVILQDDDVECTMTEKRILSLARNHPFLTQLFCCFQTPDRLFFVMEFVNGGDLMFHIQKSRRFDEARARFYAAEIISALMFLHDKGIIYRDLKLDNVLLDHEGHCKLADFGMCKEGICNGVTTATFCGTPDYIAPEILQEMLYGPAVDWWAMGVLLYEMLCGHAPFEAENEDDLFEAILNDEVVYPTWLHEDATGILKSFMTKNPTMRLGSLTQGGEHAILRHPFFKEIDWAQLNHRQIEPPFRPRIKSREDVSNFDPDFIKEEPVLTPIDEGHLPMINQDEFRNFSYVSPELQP
Experiment [9] deals with HeLa. The experiment in a line: Induction of sensitization of human HeLa cells to camptothecin-induced apoptosis at 10 uM after 48 hrs by trypan blue dye exclusion assay. Type of experiment: functional, cell-based. An outline of the steps: (§1)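 HeLa cells seeded at 2×10^4 cells/well, cultured overnight, then exposed to test compounds at various concentrations for 48 h. Viable cells counted by trypan blue dye exclusion.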

In experiment [10] the test system is HeLa. Put plainly: Induction of sensitization of human HeLa cells to camptothecin-induced apoptosis assessed as induction DNA fragmentation at 10 uM after 24 hrs by propidium iodide-staining based FACS assay. Type of experiment: functional, cell-based. An outline of the steps:
(§2)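 HeLa cells seeded at 1×10^5 cells/well and cultured overnight, then exposed to various concentrations of test compounds for 24 h. Nuclei stained with propidium iodide. Cell death measured by flow cytometry as DNA fragmentation, read as the sub-G1 population.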
Background: A flow cytometer gives signals particle by particle.

Experiment [11] relates to HeLa. Put plainly: Induction of sensitization of human HeLa cells to staurosporine-induced apoptosis assessed as induction DNA fragmentation at 10 uM after 24 hrs by propidium iodide-staining based FACS assay. Type of experiment: functional, cell-based. An outline of the steps:
as §2

The subject of experiment [12] is HeLa. Put plainly: Induction of sensitization of human HeLa cells to staurosporine-induced apoptosis at 10 uM after 48 hrs by trypan blue dye exclusion assay. Type of experiment: functional, cell-based. An outline of the steps: as §1
The test system of experiment [13] is HeLa. The experiment in a line: Induction of sensitization of human HeLa cells to camptothecin-induced apoptosis assessed as induction DNA fragmentation at 160 nM after 24 hrs by propidium iodide-staining based FACS assay. It counts as functional, cell-based. An outline of the steps: as §2
Experiment [14] concerns HeLa. The experiment in a line: Induction of sensitization of human HeLa cells to staurosporine-induced apoptosis assessed as induction DNA fragmentation at 160 nM after 24 hrs by propidium iodide-staining based FACS assay. Type of experiment: functional, cell-based. The method, boiled down: as §2
For experiment [15], the system named is HeLa. The experiment in a line: Suppression of camptothecin-induced apoptosis in human HeLa cells assessed as reduction in DNA fragmentation at 100 uM after 24 hrs by propidium iodide-staining based FACS assay. Type of experiment: functional, cell-based. The method, boiled down: (§3)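 HeLa cells seeded at 1×10^5 cells/well, cultured overnight, treated with test compounds at various concentrations for 24 h. Nuclei stained with propidium iodide; cell death scored by flow cytometry as the sub-G1 (fragmented DNA) population.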

Experiment [16] relates to HeLa. Put plainly: Suppression of staurosporine-induced apoptosis in human HeLa cells assessed as reduction in DNA fragmentation at 100 uM after 24 hrs by propidium iodide-staining based FACS assay. Type of experiment: functional, cell-based. The method, boiled down:
as §3

pKi: −log10 of the molar value. Active and inactive are the calls of the source. The calls are words filed in the database; no cut-off is given here. Residues, ends and D or L forms follow the SMILES beside them. *: point of attachment. Cbz = O=C(OCc1ccccc1)*; CH2F = FC*

Chain of Protein kinase C beta type (P05771 whole entry, the tested form may be a part): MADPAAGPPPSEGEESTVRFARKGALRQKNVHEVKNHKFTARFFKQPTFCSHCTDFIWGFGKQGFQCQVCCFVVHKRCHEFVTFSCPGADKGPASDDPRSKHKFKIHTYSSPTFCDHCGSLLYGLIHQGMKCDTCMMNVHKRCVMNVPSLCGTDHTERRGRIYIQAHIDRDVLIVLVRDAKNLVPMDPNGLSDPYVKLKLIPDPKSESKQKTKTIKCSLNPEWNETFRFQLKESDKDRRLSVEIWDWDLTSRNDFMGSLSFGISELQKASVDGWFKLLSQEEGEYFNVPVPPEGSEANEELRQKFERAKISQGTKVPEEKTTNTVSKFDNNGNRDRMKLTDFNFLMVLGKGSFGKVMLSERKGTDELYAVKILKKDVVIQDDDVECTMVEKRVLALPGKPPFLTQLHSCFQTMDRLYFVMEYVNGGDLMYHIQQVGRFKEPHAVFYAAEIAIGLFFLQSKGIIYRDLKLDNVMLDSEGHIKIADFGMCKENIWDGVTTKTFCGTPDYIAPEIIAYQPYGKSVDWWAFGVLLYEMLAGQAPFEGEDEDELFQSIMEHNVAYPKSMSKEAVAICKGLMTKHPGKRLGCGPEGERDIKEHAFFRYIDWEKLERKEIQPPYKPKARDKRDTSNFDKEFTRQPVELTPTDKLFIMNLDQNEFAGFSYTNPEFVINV

For `C=C[C@@]1(C)CC[C@](C)(C(C)C)c2cc3c4c(c[nH]c4c21)CC(=O)NC(=O)[C@H](C(C)C)N3C`, the inhibition entry in experiment [1] and in [2] was “Active” each time. For the same compound, at Caspase-3 (Homo sapiens), the inhibition entry was “inactive”. Also, the pKi (usually the negative decadic logarithm of the Ki, by convention in mol/L) in experiment [3] is 6.22; in experiment [4], 6.14; in [5], 6.18; in experiment [6], 7.06; in [7], 6.32; in [8] it was 6.44. The outcome with HeLa [9], in the experiment on HeLa [10], with HeLa [11] and in the experiment on HeLa [12] was Active.

Take `CCCCCCCCCCCCCC(=O)O[C@@H]1[C@@H](C)[C@@]2(O)[C@@H](C=C(CO)C[C@]3(O)C(=O)C(C)=C[C@@H]23)[C@@H]2C(C)(C)[C@]12OC(C)=O`: the outcome in the experiment on HeLa [13] and with HeLa [14] was inactive.

`COC(=O)C[C@H](NC(=O)[C@H](C)NC(=O)[C@@H](NC(=O)OCc1ccccc1)C(C)C)C(=O)CF` (Cbz-Val-Ala-Asp(OMe)-CH2F): the outcome with HeLa [15] and with HeLa [16] was inactive.

Regarding `C=C[C@]1(C)CC[C@@](C)(C(C)C)c2cc3c4c(c[nH]c4c21)C[C@@H](CO)NC(=O)[C@H](C(C)C)N3C`, the inhibition result in experiment [1] and in [2] was “inactive” each time. For the same compound, the result at Caspase-3 (Homo sapiens) was Active. Moreover, the outcome in the experiment on HeLa [10] and in the experiment on HeLa [11] was inactive.
